In brackets after ≈: the same amount, converted by molar mass.

Experiment [1] relates to Mycobacterium tuberculosis. In words: Antimycobacterial activity against Mycobacterium tuberculosis H37Rv after 21 days by broth macrodilution method. The class given is functional. Particulars: 504 h. Summed up:
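Triplicate tubes of Middlebrook 7H9 broth with casitone, glycerol and 10% OADC; methanol-dissolved compounds diluted twofold, 128–0.125 µg/mL. Inoculum from log-phase H37Rv, adjusted to McFarland 1 and diluted to 1 × 10^5 CFU/mL, 500 µL per tube. Compound-free and solvent controls included. Aerobic incubation at 37 °C, tubes read macroscopically every 7 days to day 21 for MIC.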

Experiment [2] relates to Mycobacterium tuberculosis. The experiment is described as follows: Antimycobacterial activity against Mycobacterium tuberculosis XDR infected in MDBK by BACTEC analysis. It counts as functional. Summed up: (§1)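 Radiometric BACTEC 460 TB. Cultures were grown at 37 °C with stirring, inoculated into BACTEC vials at OD ~0.16 and grown to GI 500 (±50) as the primary culture. Compounds were diluted in methanol to 8–0.03125 µg/mL final. GI was recorded every 24 h, and a daily ΔGI >10 counted as growth. Strains were H37Rv (ATCC 25618) and XDR strain X194.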

For experiment [3], the system named is Mycobacterium tuberculosis. In words: Antimycobacterial activity against Mycobacterium tuberculosis H37Rv infected in MDBK by BACTEC analysis. The class given is functional. A digest of the protocol:
as §1

A short description of experiment [4]: Cytotoxicity against MDBK cells after 48 hrs by MTT assay. It counts as cell-based. The note with it: Bos taurus. Summed up: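 MDBK monolayers were grown in RPMI 1640 with 10% heat-inactivated FBS and pen/strep. Cells were seeded at 5 × 10^4 per well, settled 6 h, then exposed 42 h at 37 °C to compounds in 1% methanol diluted in media; the vehicle served as the 100% viability control. MTT was added for 3 h and formazan read at 570 nm. Runs were quintuplicate, repeated on two days; % cytotoxicity = 100 − (OD sample/OD control × 100).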
Background: Tetrazolium assays rely on reduction of a dye to a coloured formazan, in cell work by metabolically active cells.

In the case of `OCCN(CCC12OC3(CCN(CCO)Cc4ccccc4)C4C5CC(C6C5C3C61)C42)Cc1ccccc1` (centres undefined), in experiment [1], the MIC was determined as 248 µM (≈ 128 µg/mL). `C1CNCCN(CCC23OC4(CCN5CCCNCC5)C5C6CC(C7C6C4C72)C53)C1` (centres undefined) yielded an MIC in experiment [1] of 155 µM (≈ 64 µg/mL).

`c1ccc(CNCCC23OC4(CCNCc5ccccn5)C5C6CC(C7C6C4C72)C53)nc1` (centres undefined) displayed a minimum inhibitory concentration (MIC) in experiment [1] of 298 µM (≈ 128 µg/mL). Turning to `CC(C)=CCC/C(C)=C/CC/C(C)=C\CN1CCN(CCC23OC4(CCN5CCN(C/C=C(\C)CC/C=C(\C)CCC=C(C)C)CC5)C5C6CC(C7C6C4C72)C53)CC1` (centres undefined), the minimal inhibitory concentration (MIC) in experiment [2] amounted to 0.63 µM; in experiment [3], 0.32 µM (≈ 0.254 µg/mL); in experiment [1] it was 5.04 µM (≈ 4 µg/mL). The same molecule yielded an IC50 in experiment [4] of 24 µM.

In the case of `CC(C)=CCC/C(C)=C\CN1CCN(CCC23OC4(CCN5CCN(C/C=C(\C)CCC=C(C)C)CC5)C5C6CC(C7C6C4C72)C53)CC1` (centres undefined), the MIC in experiment [2] turned out to be 1.52 µM; in experiment [3] it was 0.76 µM (≈ 0.499 µg/mL); in experiment [1], 6.09 µM (≈ 4 µg/mL). Also, in experiment [4], half-maximal inhibition (IC50) required 30 µM. Regarding `O=C(c1ccc([N+](=O)[O-])o1)N1CCN(CCC23OC4(CCN5CCN(C(=O)c6ccc([N+](=O)[O-])o6)CC5)C5C6CC(C7C6C4C72)C53)CC1` (centres undefined), the minimal inhibitory concentration (MIC) in experiment [3] was > 12.1 µM; in experiment [1] it was 24.1 µM (≈ 16 µg/mL). The matching figures for `O=C(c1ccc([N+](=O)[O-])o1)N1CCCN(CCC23OC4(CCN5CCCN(C(=O)c6ccc([N+](=O)[O-])o6)CC5)C5C6CC(C7C6C4C72)C53)CC1` (centres undefined): > 11.6 µM and 23.2 µM (≈ 16 µg/mL). Turning to `c1ccc(CN2CCCN(CCC34OC5(CCN6CCCN(Cc7ccccc7)CC6)C6C7CC(C8C7C5C83)C64)CC2)cc1` (centres undefined), 108 µM (≈ 64.1 µg/mL) was the least that counted as inhibitory in experiment [1] (MIC). In turn, `CCCCCCCCCCN1CCN(CCC23OC4(CCN5CCN(CCCCCCCCCC)CC5)C5C6CC(C7C6C4C72)C53)CC1` (centres undefined) returned an MIC in experiment [2] of 0.75 µM. In addition, in experiment [4], half-maximal inhibition (IC50) was put at 25 µM. With `O=C(c1ccccc1)N1CCN(CCC23OC4(CCN5CCN(C(=O)c6ccccc6)CC5)C5C6CC(C7C6C4C72)C53)CC1` (centres undefined), it took 216 µM (≈ 128 µg/mL) to inhibit growth in experiment [1] (MIC). Consider `c1ccc(CN2CCN(CCC34OC5(CCN6CCN(Cc7ccccc7)CC6)C6C7CC(C8C7C5C83)C64)CC2)cc1` (centres undefined), for which inhibition of growth in experiment [1] (MIC) required 113 µM (≈ 64 µg/mL). Consider `NCC[C@H](O)C(=O)N[C@@H]1C[C@H](N)[C@@H](O[C@H]2O[C@H](CN)[C@@H](O)[C@H](O)[C@H]2O)[C@H](O)[C@H]1O[C@H]1O[C@H](CO)[C@@H](O)[C@H](N)[C@H]1O` [AMIKACIN], for which the minimum inhibitory concentration (MIC) in experiment [2] is > 5 µg/mL. As to `CC[C@@H](CO)NCCN[C@@H](CC)CO` [ETHAMBUTOL], the results for the MIC in experiment [2] and in experiment [1] were > 2.5 µg/mL and 19.6 µM (≈ 4 µg/mL), respectively. In the case of `NNC(=O)c1ccncc1` [ISONIAZID], the MIC in experiment [2] was > 0.2 µg/mL. In the case of `NC[C@H]1O[C@H](O[C@H]2[C@H](O)[C@@H](O[C@H]3O[C@H](CO)[C@@H](O)[C@H](N)[C@H]3O)[C@H](N)C[C@@H]2N)[C@H](O)[C@@H](O)[C@@H]1O` [KANAMYCIN], the MIC in experiment [2] was > 5 µg/mL.

In the case of `CC1COc2c(N3CCN(C)CC3)c(F)cc3c(=O)c(C(=O)O)cn1c23` (centres undefined) [OFLOXACIN], the minimum inhibitory concentration (MIC) in experiment [2] is > 2 µg/mL. Consider `CO[C@H]1/C=C/O[C@@]2(C)Oc3c(C)c(O)c4c(O)c(c(/C=N/N5CCN(C)CC5)c(O)c4c3C2=O)NC(=O)/C(C)=C\C=C\[C@H](C)[C@H](O)[C@@H](C)[C@@H](O)[C@@H](C)[C@H](OC(C)=O)[C@@H]1C` [RIFAMPIN], for which the MIC in experiment [2] is > 1 µg/mL. In experiment [3], `CC(C)=CCC/C(C)=C/CNCCNC1C2CC3CC(C2)CC1C3` (centres undefined) [SQ109] showed an MIC of 0.63 µM (≈ 0.208 µg/mL). In experiment [4], this molecule showed a 50% inhibitory concentration (IC50) of 26 µM.

Usually MIC stands for the lowest concentration that inhibits growth of the organism. For orientation: IC50 means the concentration needed to halve the response being measured. High values mean weaker potency in that assay, low ones greater potency in that assay.

Values taken from ChEMBL document CHEMBL1155975, “Pentacyclo-undecane derived cyclic tetra-amines: synthesis and evaluation as potent anti-tuberculosis agents” (Eur J Med Chem, 2009).
